pIC50: −log10 of the molar value.
Legend:
[1] = target: Aldo-keto reductase family 1 member B1 (Homo sapiens, UniProt P15121); experiment: Inhibition of aldose reductase by spectrophotometric analysis
[2] = Inhibition of advanced glycation end product formation in phosphate buffered saline at pH 7.4 after 14 days by fluorospectrophotometry; format: physicochemical
[3] = Induction of NO release in phosphate buffered saline of pH 7.4 at 10^-4 M after 1 hr by Griess assay in presence of L-cysteine; format: physicochemical; settings: buffer, pH 7.4, 1 h, 100 µM
How it was run: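 Compound at 10^-4 M final in 1:1 v/v 50 mM PBS (pH 7.4)/MeOH containing 5 × 10^-4 M L-cysteine, 1 h at 37 °C; mixture treated with Griess reagent, 10 min at room temperature, absorbance 540 nm. Nitrite quantified against sodium nitrite standards (10–80 nmol/mL); expressed as % of theoretical 1 mol NO/mol compound, n = 3.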

## CC(=O)Oc1cc(OCC(=O)OCc2cccc(OCc3c(-c4ccccc4)no[n+]3[O-])c2)cc2oc(-c3ccccc3)cc(=O)c12
[1]
  pIC50: 5.79
[2]
  pIC50: 4.58
[3]
  Activity: 1.89%

## O=c1cc(-c2ccccc2)oc2cc(O)cc(O)c12 [CHRYSIN]
[1]
  pIC50: 5.11
[2]
  pIC50: 4.20

## N=C(N)NN [PIMAGEDINE]
[2]
  pIC50: 3.08

## O=C(COc1cc(O)c2c(=O)cc(-c3ccccc3)oc2c1)OCc1cccc(OCc2c(-c3ccccc3)no[n+]2[O-])c1
[1]
  pIC50: 6.66

## [O-][n+]1onc(-c2ccccc2)c1CO
[1]
  pIC50: ≤ 5.00

## CC(=O)Oc1cc(OCC(=O)OCc2c(-c3ccccc3)no[n+]2[O-])cc2oc(-c3ccccc3)cc(=O)c12
[1]
  pIC50: 6.05

## O=C(COc1cc(O)c2c(=O)cc(-c3ccccc3)oc2c1)OCc1c(-c2ccccc2)no[n+]1[O-]
[1]
  pIC50: 6.12

## O=C(COc1cc(O)c2c(=O)cc(-c3ccccc3)oc2c1)OCc1ccc(OCc2c(-c3ccccc3)no[n+]2[O-])cc1
[1]
  pIC50: 6.40

## CC(=O)Oc1cc(OCC(=O)OCc2ccc(OCc3c(-c4ccccc4)no[n+]3[O-])cc2)cc2oc(-c3ccccc3)cc(=O)c12
[1]
  pIC50: 5.71
